The text below walks through data of PMC4306527 (Journal of medicinal chemistry, 2014).

Data set [1] concerns the target rCB1 receptor (rat brain membranes) (Rattus norvegicus, UniProt P20272). Briefly: Radioligand competition binding, rat brain CB1, [3H]CP-55,940. (Displacement assays read how much labelled ligand stays bound in the presence of the test substance.)
A further data set has as its target hCB2 receptor (Homo sapiens, UniProt P34972). Briefly: Radioligand competition binding, human CB2 in HEK293 membranes, [3H]CP-55,940.
Another data set concerns the target mCB2 receptor (Mus musculus, UniProt P47936). Description: Radioligand competition binding, mouse CB2 in HEK293 membranes, [3H]CP-55,940.
In data set [2] the test system is rats. Briefly: Hypothermia testing in rats. In kind it is in vivo, rat. The method in brief: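 Female Sprague–Dawley rats (250–350 g, n = 6/group), reused with ≥5 days between sessions. Test compound was dissolved in 20% ethanol/20% alkamuls/60% saline, then diluted with saline. Temperature was taken by a thermistor probe at 6 cm depth in minimally restrained, isolated rats. Two baselines 15 min apart; injected after the second; read every 30 min to 3 h, then hourly to 6 h. ED50 = dose lowering temperature 3 °C.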

A further data set concerns male CD-1 mice. Description: Tail-flick withdrawal. In kind it is in vivo, mouse. To be noted: 0.3 and 1.0 mg/kg ip, descending phase 180 and 360 min.
In data set [3] the test system is rats. To be noted: sc, data published previously; cited from earlier work.
For the next data set, the system named is mouse plasma esterases. Description: In vitro plasma stability toward mouse plasma esterases. It counts as in vitro ADME. The conditions noted are these: 200 μM in mouse plasma, 37 °C; Stable = no observable hydrolysis within 5 h. The method in brief: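 Test compound at 200 μM in mouse plasma, incubated at 37 °C with 100 rpm shaking. Samples taken at various time points were diluted 1:4 in acetonitrile and centrifuged to remove protein. Supernatant was analysed by HPLC on a C18 column. Half-life came from an exponential decay fit.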

Values joined by “and” are separate entries in the source; they are usually repeats but may differ in a detail not shown here. Equal entries are not always repeated.

hCB2 receptor, sequence (P34972 whole entry): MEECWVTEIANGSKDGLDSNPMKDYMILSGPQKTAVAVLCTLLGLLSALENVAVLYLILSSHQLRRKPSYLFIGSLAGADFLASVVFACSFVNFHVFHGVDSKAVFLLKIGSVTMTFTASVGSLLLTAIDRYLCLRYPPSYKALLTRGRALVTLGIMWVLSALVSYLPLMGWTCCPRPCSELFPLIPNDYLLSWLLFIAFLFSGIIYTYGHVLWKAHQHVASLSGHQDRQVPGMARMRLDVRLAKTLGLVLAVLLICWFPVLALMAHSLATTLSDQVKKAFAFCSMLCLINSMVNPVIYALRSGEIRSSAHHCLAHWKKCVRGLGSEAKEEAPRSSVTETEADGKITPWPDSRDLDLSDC
rCB1 receptor (rat brain membranes), sequence (P20272 whole entry): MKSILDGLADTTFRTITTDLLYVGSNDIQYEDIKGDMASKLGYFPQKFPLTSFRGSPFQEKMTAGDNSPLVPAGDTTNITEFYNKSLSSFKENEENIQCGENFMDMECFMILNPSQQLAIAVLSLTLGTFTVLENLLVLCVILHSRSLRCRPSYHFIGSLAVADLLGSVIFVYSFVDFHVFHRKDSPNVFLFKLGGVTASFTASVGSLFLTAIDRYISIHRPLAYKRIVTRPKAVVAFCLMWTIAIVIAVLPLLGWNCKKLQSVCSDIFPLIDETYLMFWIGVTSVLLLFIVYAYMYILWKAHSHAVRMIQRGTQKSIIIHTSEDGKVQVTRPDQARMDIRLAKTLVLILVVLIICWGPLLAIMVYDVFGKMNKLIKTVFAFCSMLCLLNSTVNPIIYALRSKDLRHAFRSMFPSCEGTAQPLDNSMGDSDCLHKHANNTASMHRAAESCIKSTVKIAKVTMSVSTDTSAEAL
mCB2 receptor, sequence (P47936 whole entry): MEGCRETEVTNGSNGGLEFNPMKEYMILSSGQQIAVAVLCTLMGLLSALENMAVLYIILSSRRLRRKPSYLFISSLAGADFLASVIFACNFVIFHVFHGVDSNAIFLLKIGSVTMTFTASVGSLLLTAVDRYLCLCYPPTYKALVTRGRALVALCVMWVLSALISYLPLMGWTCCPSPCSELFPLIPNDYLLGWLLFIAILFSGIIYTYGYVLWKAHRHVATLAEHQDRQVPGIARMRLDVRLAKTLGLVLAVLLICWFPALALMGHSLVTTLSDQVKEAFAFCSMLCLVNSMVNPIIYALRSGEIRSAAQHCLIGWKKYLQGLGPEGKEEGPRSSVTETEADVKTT

In the case of `CC1=CC[C@@H]2[C@@H](C1)c1c(O)cc(C(C)(C)C(=O)OCCCCn3ccnc3)cc1OC2(C)C` [Compound 9d, 2-[(6aR,10aR)-6a,7,10,10a-Tetrahydro-1-hydroxy-6,6,9-trimethyl-6H-dibenzo[b,d]pyran-3-yl]-2-methyl-propanoic Acid 4-(1H-Imidazol-1-yl)butyl Ester], in data set [1], the “fold reduction of CB1 affinity relative to 10b” value is reported as ~ 8 fold. `CCOC(=O)C(C)(C)c1cc(O)c2c(c1)OC(C)(C)[C@@H]1CC=C(C)C[C@@H]21` [Compound 8b, 2-[(6aR,10aR)-6a,7,10,10a-Tetrahydro-1-hydroxy-6,6,9-trimethyl-6H-dibenzo[b,d]pyran-3-yl]-2-methyl-propanoic Acid Ethyl Ester]: the “fold higher binding affinity for hCB2 compared to (−)-Δ^8-THC” value at hCB2 receptor is recorded as 24 fold. The “fold higher binding affinity for mCB2 compared to (−)-Δ^8-THC” value at mCB2 receptor is listed as 78 fold. As to `CC1=CC[C@@H]2[C@@H](C1)c1c(O)cc(C(C)(C)C(=O)OCCCC#N)cc1OC2(C)C` [Compound 10a, 2-[(6aR,10aR)-6a,7,10,10a-Tetrahydro-1-hydroxy-6,6,9-trimethyl-6H-dibenzo[b,d]pyran-3-yl]-2-methyl-propanoic Acid 3-Cyano-propyl Ester], the “reduction of body temperature” value with rats [2] (0.1 mg/kg sc, from average baseline of 37.8 ± 0.1 °C) came to 4.5 ± 0.5 °C. Further, the “fold more potent than (−)-Δ^8-THC-DMH and/or 2b” value with rats [2] (hypothermia) was 8–10 fold and 10 fold. The “offset of the analgesia effect compared to 2b” value with male CD-1 mice was “significantly faster”.

With `CCCCCCC(C)(C)c1cc(O)c2c(c1)OC(C)(C)[C@@H]1CC=C(C)C[C@@H]21` [(−)-Δ^8-THC-DMH, (−)-Δ^8-THC-dimethylheptyl], the “ED50 (dose required to reduce temperature by 3 °C)” value with rats [3] was 0.29 mg/kg. As to `CCCCCNC(=O)C(C)(C)c1cc(O)c2c(c1)OC(C)(C)[C@@H]1CC=C(C)C[C@@H]21` [Compound 18, 2-[(6aR,10aR)-6a,7,10,10a-Tetrahydro-1-hydroxy-6,6,9-trimethyl-6H-dibenzo[b,d]pyran-3-yl]-2-methyl-N-pentylpropanamide], the “mouse plasma t1/2” value in the data set with mouse plasma esterases is “Stable ^e”.
